The first data set concerns PC-3. As to the kind of experiment: Growth inhibition of human PC3 cells after 48 hrs by sulforhodamine B assay. The data set is classed as functional. The following applies: PC-3, 48 h. The method, boiled down: (§1)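 Yamori 39-line human cancer panel, NCI method with modifications. Cells plated in RPMI 1640 plus 5% FBS, attached overnight, then exposed 48 h to compound at 10^-8, 10^-7, 10^-6, 10^-5 and 10^-4 M. Sulforhodamine B staining read at 525 nm; % growth = 100[(T−T0)/(C−T0)] from duplicate-point averages, with T0 the time-zero absorbance. GI50 is the concentration giving 50.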
For orientation: GI50 means the concentration that inhibits growth by half. Read a high GI50 as less potent growth inhibition. `CC(=O)Nc1ccc(O)cc1CCCC[C@@H]1C[C@@H]2C[C@@]3(O[C@H](CCC3(C)C)CC(=O)O[C@@H](CO)CC(=O)O2)O1` showed a GI50 of over 100 µM.

For another data set, the system named is MCF7. The data set can be described thus: Growth inhibition of human MCF7 cells after 48 hrs by sulforhodamine B assay. The data set is classed as functional. To be noted: MCF7, 48 h. The procedure, abridged:
as §1
On the technique in general: Sulforhodamine B stains cellular protein and so reports cell mass.
`CC(=O)Nc1ccc(O)cc1CCCC[C@@H]1C[C@@H]2C[C@@]3(O[C@H](CCC3(C)C)CC(=O)O[C@@H](CO)CC(=O)O2)O1` had a GI50 of over 100 µM.

Another data set concerns HT-29. The data set can be described thus: Growth inhibition of human HT-29 cells after 48 hrs by sulforhodamine B assay. The data set is classed as functional. To be noted: HT-29, 48 h. The method, boiled down:
as §1
Consider `CC(=O)Nc1ccc(O)cc1CCCC[C@@H]1C[C@@H]2C[C@@]3(O[C@H](CCC3(C)C)CC(=O)O[C@@H](CO)CC(=O)O2)O1`, for which the GI50 was over 100 µM.

The test system of another data set is Human gammaherpesvirus 4. As to the kind of experiment: Induction of EBV-early antigen expressed in human Raji cells at 10^-7 M after 48 hrs by immunofluorescence assay relative to control. The data set is classed as organism-based. The following applies: human gammaherpesvirus 4, raji, 0.1 µM. The procedure, abridged:
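Raji B-lymphoblastoid cells (5 × 10^5/mL) in RPMI 1640 with 10% FBS, with 4 mM sodium n-butyrate as synergist and test compound at 10^-7 or 10^-6 M (final DMSO 0.4%). Incubated 48 h at 37 °C under 5% CO2. Smears were stained by indirect immunofluorescence using NPC patient serum and FITC anti-human IgG. At least 500 cells counted; % EA-positive recorded; n = 3, SEM.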
`CC(=O)Nc1ccc(O)cc1CCCC[C@@H]1C[C@@H]2C[C@@]3(O[C@H](CCC3(C)C)CC(=O)O[C@@H](CO)CC(=O)O2)O1` displayed an Activity of 2%.

The next data set deals with NCI-H23. As to the kind of experiment: Growth inhibition of human NCI-H23 cells after 48 hrs by sulforhodamine B assay. To be noted: NCI-H23, 48 h. The class given is functional. The procedure, abridged: as §1
For `CC(=O)Nc1ccc(O)cc1CCCC[C@@H]1C[C@@H]2C[C@@]3(O[C@H](CCC3(C)C)CC(=O)O[C@@H](CO)CC(=O)O2)O1`, the GI50 is over 100 µM.

Another data set deals with NCI-H460. The data set can be described thus: Growth inhibition of human NCI-H460 cells after 48 hrs by sulforhodamine B assay. The data set is classed as functional. The following applies: NCI-H460, 48 h. The method, boiled down: as §1
The molecule `CC(=O)Nc1ccc(O)cc1CCCC[C@@H]1C[C@@H]2C[C@@]3(O[C@H](CCC3(C)C)CC(=O)O[C@@H](CO)CC(=O)O2)O1` gave a GI50 of over 100 µM.

A further data set relates to OVCAR-3. The data set can be described thus: Growth inhibition of human OVCAR3 cells after 48 hrs by sulforhodamine B assay. The data set is classed as functional. To be noted: OVCAR-3, 48 h. The procedure, abridged: as §1
The molecule `CC(=O)Nc1ccc(O)cc1CCCC[C@@H]1C[C@@H]2C[C@@]3(O[C@H](CCC3(C)C)CC(=O)O[C@@H](CO)CC(=O)O2)O1` had a GI50 of over 100 µM.

System in a further data set: not listed separately
The data set can be described thus: Cytotoxicity against human Raji cells assessed as cell viability at 10^-6 M. The class given is cell-based. The following applies: read-out: Activity.
As to `CC(=O)Nc1ccc(O)cc1CCCC[C@@H]1C[C@@H]2C[C@@]3(O[C@H](CCC3(C)C)CC(=O)O[C@@H](CO)CC(=O)O2)O1`, the viability at 1 µM worked out at 60%.

The target of a further data set is T1, Protein kinase C delta type (Homo sapiens, UniProt Q05655). As to the kind of experiment: Inhibition of [3H]PDBu binding to PKCdelta-C1A domain peptide (unknown origin).
T1 sequence (Q05655 whole entry, the tested form may be a part): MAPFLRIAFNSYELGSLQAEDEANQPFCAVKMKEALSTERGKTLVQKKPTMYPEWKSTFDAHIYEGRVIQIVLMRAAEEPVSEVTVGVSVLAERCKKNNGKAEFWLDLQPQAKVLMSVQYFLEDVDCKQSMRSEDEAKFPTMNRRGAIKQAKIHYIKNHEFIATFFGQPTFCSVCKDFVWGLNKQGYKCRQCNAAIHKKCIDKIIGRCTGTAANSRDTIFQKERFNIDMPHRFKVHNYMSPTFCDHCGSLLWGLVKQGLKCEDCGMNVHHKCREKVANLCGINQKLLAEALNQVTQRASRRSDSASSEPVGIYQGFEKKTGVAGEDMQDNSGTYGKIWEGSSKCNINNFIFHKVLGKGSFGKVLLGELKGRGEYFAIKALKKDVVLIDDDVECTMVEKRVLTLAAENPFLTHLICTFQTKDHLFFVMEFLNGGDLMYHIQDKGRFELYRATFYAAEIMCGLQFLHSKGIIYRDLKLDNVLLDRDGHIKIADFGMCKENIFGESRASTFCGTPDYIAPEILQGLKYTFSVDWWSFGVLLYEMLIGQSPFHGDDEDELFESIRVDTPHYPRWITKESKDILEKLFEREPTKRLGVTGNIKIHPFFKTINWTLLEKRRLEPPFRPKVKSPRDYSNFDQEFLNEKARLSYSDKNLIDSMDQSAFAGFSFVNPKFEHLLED
Details: not given
The procedure, abridged: (§2)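 Competitive [3H]PDBu binding used 14 or 40 nM PKCδ C1 peptide and 20 nM [3H]PDBu (19.6 Ci/mmol), in 50 mM Tris-maleate (pH 7.4 at 4 °C) with 50 µg/mL phosphatidylserine, 3 mg/mL bovine γ-globulin and varied inhibitor concentrations. IC50 was taken as 50% inhibition of specific binding. Ki was derived by the Sharkey–Blumberg method.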
A word on the Ki: it is the dissociation constant of the complex between target and ligand, obtained from inhibition or displacement. A low value points to a stronger hold on the target. In turn, `CC(=O)Nc1ccc(O)cc1CCCC[C@@H]1C[C@@H]2C[C@@]3(O[C@H](CCC3(C)C)CC(=O)O[C@@H](CO)CC(=O)O2)O1` yielded an inhibition constant Ki of 8.7 µM. This counts as single-digit micromolar.

A further data set has as its system DU-145. The data set can be described thus: Growth inhibition of human DU145 cells after 48 hrs by sulforhodamine B assay. The following applies: DU-145, 48 h. The class given is functional. The method, boiled down:
as §1
Regarding `CC(=O)Nc1ccc(O)cc1CCCC[C@@H]1C[C@@H]2C[C@@]3(O[C@H](CCC3(C)C)CC(=O)O[C@@H](CO)CC(=O)O2)O1`, the GI50 was over 100 µM.

A further data set relates to SNB-78. The data set can be described thus: Growth inhibition of human SNB78 cells after 48 hrs by sulforhodamine B assay. The data set is classed as functional. To be noted: SNB-78, 48 h. The procedure, abridged:
as §1
`CC(=O)Nc1ccc(O)cc1CCCC[C@@H]1C[C@@H]2C[C@@]3(O[C@H](CCC3(C)C)CC(=O)O[C@@H](CO)CC(=O)O2)O1` gave a GI50 of over 100 µM.

For a further data set, the system named is DMS-114. As to the kind of experiment: Growth inhibition of human DMS114 cells after 48 hrs by sulforhodamine B assay. The class given is functional. To be noted: DMS-114, 48 h. The procedure, abridged: as §1
Molecule `CC(=O)Nc1ccc(O)cc1CCCC[C@@H]1C[C@@H]2C[C@@]3(O[C@H](CCC3(C)C)CC(=O)O[C@@H](CO)CC(=O)O2)O1` gave a GI50 of 55 µM.

The next data set has as its system A549. The data set can be described thus: Growth inhibition of human A549 cells after 48 hrs by sulforhodamine B assay. The data set is classed as functional. To be noted: A549, 48 h. The procedure, abridged:
as §1
Molecule `CC(=O)Nc1ccc(O)cc1CCCC[C@@H]1C[C@@H]2C[C@@]3(O[C@H](CCC3(C)C)CC(=O)O[C@@H](CO)CC(=O)O2)O1` had a GI50 of over 100 µM.

A further data set relates to HCT-15. The data set can be described thus: Growth inhibition of human HCT15 cells after 48 hrs by sulforhodamine B assay. The class given is functional. The following applies: HCT-15, 48 h. The procedure, abridged: as §1
Consider `CC(=O)Nc1ccc(O)cc1CCCC[C@@H]1C[C@@H]2C[C@@]3(O[C@H](CCC3(C)C)CC(=O)O[C@@H](CO)CC(=O)O2)O1`, for which the GI50 is over 100 µM.

For another data set, the system named is U-251. The data set can be described thus: Growth inhibition of human U251 cells after 48 hrs by sulforhodamine B assay. The data set is classed as functional. The following applies: U-251, 48 h. The method, boiled down:
as §1
For `CC(=O)Nc1ccc(O)cc1CCCC[C@@H]1C[C@@H]2C[C@@]3(O[C@H](CCC3(C)C)CC(=O)O[C@@H](CO)CC(=O)O2)O1`, the GI50 was over 100 µM.

System in a further data set: not listed separately
The data set can be described thus: Growth inhibition of human HBC4 cells after 48 hrs by sulforhodamine B assay. The data set is classed as functional. The following applies: HBC4, 48 h. The procedure, abridged: as §1
Molecule `CC(=O)Nc1ccc(O)cc1CCCC[C@@H]1C[C@@H]2C[C@@]3(O[C@H](CCC3(C)C)CC(=O)O[C@@H](CO)CC(=O)O2)O1` showed a GI50 of over 100 µM.

System in a further data set: not listed separately
As to the kind of experiment: Growth inhibition of human MKN1 cells after 48 hrs by sulforhodamine B assay. The data set is classed as functional. To be noted: MKN-1, 48 h. The procedure, abridged:
as §1
On to `CC(=O)Nc1ccc(O)cc1CCCC[C@@H]1C[C@@H]2C[C@@]3(O[C@H](CCC3(C)C)CC(=O)O[C@@H](CO)CC(=O)O2)O1`, for which the GI50 is over 100 µM.

The next data set concerns the target T1, Protein kinase C delta type. The data set can be described thus: Inhibition of [3H]PDBu binding to PKCdelta-C1B domain peptide (unknown origin).
Details: not given
The method, boiled down: as §2
As for `CC(=O)Nc1ccc(O)cc1CCCC[C@@H]1C[C@@H]2C[C@@]3(O[C@H](CCC3(C)C)CC(=O)O[C@@H](CO)CC(=O)O2)O1`, the Ki turned out to be 0.69 µM.

Another data set relates to St-4. The data set can be described thus: Growth inhibition of human St-4 cells after 48 hrs by sulforhodamine B assay. The following applies: St-4, 48 h. The data set is classed as functional. The method, boiled down: as §1
As to `CC(=O)Nc1ccc(O)cc1CCCC[C@@H]1C[C@@H]2C[C@@]3(O[C@H](CCC3(C)C)CC(=O)O[C@@H](CO)CC(=O)O2)O1`, the GI50 was over 100 µM.

System in another data set: not listed separately
As to the kind of experiment: Growth inhibition of human BSY1 cells after 48 hrs by sulforhodamine B assay. The data set is classed as functional. To be noted: BSY-1, 48 h. The method, boiled down:
as §1
`CC(=O)Nc1ccc(O)cc1CCCC[C@@H]1C[C@@H]2C[C@@]3(O[C@H](CCC3(C)C)CC(=O)O[C@@H](CO)CC(=O)O2)O1` gave a concentration for 50% growth inhibition (GI50) of over 100 µM.

A further data set has as its system LOX IMVI. The data set can be described thus: Growth inhibition of human LOXIMVI cells after 48 hrs by sulforhodamine B assay. The class given is functional.
Details: not given
The method, boiled down:
as §1
`CC(=O)Nc1ccc(O)cc1CCCC[C@@H]1C[C@@H]2C[C@@]3(O[C@H](CCC3(C)C)CC(=O)O[C@@H](CO)CC(=O)O2)O1` gave a GI50 of 74.1 µM. This counts as double-digit micromolar.

System in another data set: not listed separately
As to the kind of experiment: Growth inhibition of human RXF631L cells after 48 hrs by sulforhodamine B assay. The class given is functional. The following applies: RXF 631, 48 h. The procedure, abridged: as §1
Consider `CC(=O)Nc1ccc(O)cc1CCCC[C@@H]1C[C@@H]2C[C@@]3(O[C@H](CCC3(C)C)CC(=O)O[C@@H](CO)CC(=O)O2)O1`, for which the GI50 is over 100 µM.

A further data set concerns OVCAR-4. As to the kind of experiment: Growth inhibition of human OVCAR4 cells after 48 hrs by sulforhodamine B assay. The class given is functional. To be noted: OVCAR-4, 48 h. The method, boiled down: as §1
Turning to `CC(=O)Nc1ccc(O)cc1CCCC[C@@H]1C[C@@H]2C[C@@]3(O[C@H](CCC3(C)C)CC(=O)O[C@@H](CO)CC(=O)O2)O1`, the GI50 was over 100 µM.

The values above are taken from ChEMBL document CHEMBL2380295, “Structure-activity studies on the side chain of a simplified analog of aplysiatoxin (aplog-1) with anti-proliferative activity” (Bioorg Med Chem, 2013).
